# Compound activity from PubChem.
# T cell modulator: modulates CD8 T cell binding to vesicles; 2C CD8+ T cell-vesicle binding, flow cytometry; hits give low values; response (vesicle binding), % at 7 µM; 330,000 compounds, 0.068% hits; AID 2052;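 active = response, share of CD8 T cells binding vesicles, and their 90th percentile fluorescence all below set limits, cut at about 80% in these data, passing the limit was not always enough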;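 note: values below 100% mean blocked vesicle binding to the CD8+ T cells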
#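 Material: murine 2C transgenic CD8+ T lymphocytes / Also added: QL9-peptide-loaded Drosophila micro-vesicles bearing Ld, ICAM-1 and B7-1 / Schedule: binding step 1.5 h, 37 °C, antibody labelling 20 min, ice / Signal: flow cytometry, PE anti-B7-1 (FL2) versus Alexa647 anti-CD8 (FL8), PFA-fixed / Evaluation: percent CD8+ FL2 mean versus row control / Benchmarks: naked versus QL9-loaded vesicles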
# JMJD2C inh: blocks human GASC-1 demethylase activity; Q9H3R0; GST-JMJD2C(1-420) H3K9me3 demethylation, DELFIA europium; inhibition, % at 2.35 µM; 330,000 compounds, 0.069% hits; AID 2099;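 active = more than half of a compound's replicate wells show inhibition beyond 50%, single wells judged on their own value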;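 note: signal counts dimethyl H3K9 product captured on neutravidin plate; 0% = median of DMSO wells and 100% = 0.3 times that DMSO median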
# Target sequence (Q9H3R0 1-420 limits assumed): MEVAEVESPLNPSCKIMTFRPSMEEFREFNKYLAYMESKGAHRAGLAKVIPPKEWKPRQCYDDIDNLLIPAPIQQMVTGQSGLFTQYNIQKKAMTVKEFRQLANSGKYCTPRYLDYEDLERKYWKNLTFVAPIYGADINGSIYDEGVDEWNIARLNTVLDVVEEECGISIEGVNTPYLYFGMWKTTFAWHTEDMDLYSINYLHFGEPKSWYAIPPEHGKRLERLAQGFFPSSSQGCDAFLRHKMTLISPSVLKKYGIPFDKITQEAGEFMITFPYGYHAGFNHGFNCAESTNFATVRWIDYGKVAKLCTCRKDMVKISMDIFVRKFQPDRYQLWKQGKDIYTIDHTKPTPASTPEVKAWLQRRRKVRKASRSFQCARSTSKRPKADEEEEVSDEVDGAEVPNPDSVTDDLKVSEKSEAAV
# Mot1-301 SUMO: blocks SUMOylation pathway, rescuing yeast Mot1-301 growth. S. cerevisiae Mot1-301 growth rescue, ATP luminescence, 38.5C; percent above DMSO median, 100 means doubled. growth rescue, % at 18.8 µM. 320,000 compounds, 1% hits. AID 2716;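 active = every valid replicate shows activation above 250% relative to neutral control wells; inactive = the rest, any valid replicate at or below 250%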;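 note: OY570 slx delta 5 strain wells were the positive control but not used for scaling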
# HIF act: HIF pathway transcriptional activation | U2OS HRE-luciferase reporter, luminescence; normalized: DMSO 0%, desferrioxamine 100% | activation, % at 7.5 µM (by protocol) | 300,000 compounds, 0.32% hits;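 active = mean activation of at least 10% of the iron chelator positive control signal, with at least half of replicates also reaching 10%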
# Numbers without * were called inactive; i = inactive; ? = inconclusive; . = not tested or not shown. This is a sample that favours compounds with a hit; in the whole collection about 1.4% have one here.
SMILES,T cell modulator,JMJD2C inh,Mot1-301 SUMO,HIF act
O=C(NNC(=O)c1ccccc1OCc1ccccc1Cl)c1csc(N2CCOCC2)n1,i,2,-5,0
Cc1ccccc1Nc1c(F)c(F)c(F)c(F)c1C(=O)O,234,2,-14,-1
Cc1cc(C)c(S(=O)(=O)Nc2ccccc2C(=O)N2CCCC2)c(C)c1,0,-43,-12,0
O=C(NCCCN1CCOCC1)c1cc(-c2cccs2)on1,415,?,-8,20*
Cc1cc(/C=C2\SC(N)=NC2=O)c(C)n1-c1ccc(F)cc1,234,-5,-3,0
CCCCn1c(=O)c2c(nc3n2CCCN3Cc2ccccc2)n(C)c1=O,.,-38,.,0
CCc1ccc2c(c1)C(c1ccc(N3CCOCC3)cc1)=NNC(c1ccncc1)=N2,369,8,-13,3
NC(=O)NC(=O)CSc1nnc(-c2ccco2)n1Cc1ccccc1,583,50*,.,-7
O=C(CCc1ccccc1)N/N=C/c1cc(Br)ccc1O,0.0*,i,-5,12*
C/C(=N\NC(=S)Nc1c(C)cccc1C)c1cc2ccccc2o1,322,-1,322*,0
O=C(NCCS(=O)(=O)N1CCN(c2ccccc2F)CC1)C1CC(=O)N(c2ccc(F)cc2)C1 (centres undefined),320,-3,10,456*
CCCCN=C1NC(=O)C(CC(=O)Nc2ccc(Cl)cc2)S1 (centres undefined),383,1,306*,1
Cc1cccc(NC(=O)/C(C#N)=C/c2cccc([N+](=O)[O-])c2)n1,504,-14,483*,-34
CC1CCN(Cc2c(C(=O)N/N=C/c3cc(Cl)ccc3O)nnn2-c2nonc2N)CC1,312,-10,-1,40*
NS(=O)(=O)c1ccc(CCNC(=O)CSc2ccccc2)cc1,175,51*,-2,-18
N#Cc1cccc2cnccc12,223,13,329*,-24
COc1ccc(NC(=O)CN(C)C(=O)c2c(-c3ccccc3Cl)noc2C)cc1,475,11,19,0
CC(N=C(NS(=O)(=O)c1ccc(Cl)cc1)c1ccccc1)C(=O)O (centres undefined),189,8,-3,0
CCOC(=O)N1CCN(c2ccc(Cl)c(Cl)c2)CC1,335,-2,2,107*
O=C(N/N=C/c1ccccn1)c1ccc(Br)cc1,145,-1,9,16*
COc1cccc(CNC(=O)CCNS(=O)(=O)c2ccc(C)cc2)c1,704,.,60,0
CSc1ccccc1NC(=O)CN1CCN(S(=O)(=O)c2ccccc2[N+](=O)[O-])CC1,334,8,-2,.
c1ccc(CSc2ccc(-c3ccccn3)nn2)cc1,386,17,122,10*
O=C(NC(=S)Nc1ccc(S(=O)(=O)N2CCCCC2)cc1)c1cccs1,187,7,334*,.
CCC(=O)N1CCc2cc(S(=O)(=O)NCCC(=O)N3CCN(c4cccc(OC)c4)CC3)ccc21,284,-14,31,30*
SMILES,T cell modulator,JMJD2C inh,Mot1-301 SUMO,HIF act
O=C(NNS(=O)(=O)c1ccc2ccccc2c1)C1CCN(Cc2ccccc2)CC1,338,19,-6,-1
O=C(CC1CS(=O)(=O)CC1CC(=O)Nc1ccc2c(c1)OCCO2)Nc1ccc2c(c1)OCCO2 (centres undefined),605,-5,10,-3
CC1=C(C(=O)Nc2cccnc2)C(c2cccnc2)n2nc(-c3cccs3)nc2N1 (centres undefined),310,-1,350*,0
COc1ccc(-c2nnn(CC(=O)NCc3ccc4c(c3)OCO4)n2)cc1OC,471,-11,-15,0
CC(C)c1nc2sc3c(c2c(=O)[nH]1)CC(C)(C)OC3,156,-5,8,1
CSc1ccc(C(=O)C2CCCN(C(=O)c3cc4cc(F)ccc4[nH]3)C2)cc1 (centres undefined),168,-1,447*,1
O=C(CSc1nncn1-c1ccccc1)Nc1cc(F)ccc1F,234,-18,-10,-1
COc1ccc(S(=O)(=O)N2CCCCCC2)cc1NC(=O)c1ccccc1,0,-24,309*,0
O=C(CCSc1ccccc1)Nc1ccc(S(=O)(=O)Nc2ncccn2)cc1,159,7,-2,0
Cc1ccc(-c2nc(NCCCO)c3ccccc3n2)cc1,204,-6,5,1
N/C(=N\OC(=O)COc1ccccc1)c1cccnc1,256,1,40,1
CC1CC(C)CN(S(=O)(=O)c2ccc3c(c2)oc(=O)n3CC(=O)N(C)Cc2ccccc2)C1 (centres undefined),289,-15,333*,-1
CCCC(=O)NC(c1ccccc1OC)c1ccc2cccnc2c1O (centres undefined),102,-12,-15,69*
c1ccc(-c2cccc(-c3ccccn3)n2)nc1,.,1,6,212*
Cn1ncc(Br)c1C(=O)N1CCCCCC1,33*,-8,15,1
COc1ccc(/C=N/NC(=O)c2cccc(C(=O)N/N=C/c3ccc(OC)cc3)n2)cc1,385,-17,306*,2
CCN(CC)CCCCNc1ncc2cc(-c3cc(OC)cc(OC)c3)c(NC(=O)NC(C)(C)C)nc2n1,500,-3,277*,-1
CC(C)C[C@H](N)C(=O)N1CCC(C(=O)N[C@H](C(=O)NC(C)c2ccccc2)C(C)C)CC1 (some centres undefined),545,3,788*,0
COc1ccc(C(=O)Nc2ccc(Cl)c(S(=O)(=O)Nc3ccccc3OC)c2)cc1,284,-1,4,1
COc1cccc(CCNC(=O)CC2C(=O)NCCN2CC(C)(C)C)c1 (centres undefined),206,4,551*,0
Oc1ccc(Br)cc1/C=N/NC(=S)NCCc1ccccc1,185,-3,59,0
CCN(C(=O)c1ccc(S(=O)(=O)N(C)C)cc1)C(C)C(=O)Nc1ccc(C)cc1 (centres undefined),262,-22,-21,2
Cc1ccc(C2=NOC(=O)/C2=C\c2ccccc2)cc1,602,-3,-4,31*
O=C(N/N=C/c1ccccc1O)c1cccc(C(F)(F)F)c1,116,5,7,41*
CCCCCCn1nc(C(=O)Nc2nc3c(s2)CCCC3)c2ccccc2c1=O,235,-2,-8,10*
O=C1CSC(c2cccc([N+](=O)[O-])c2)N1CCc1ccccc1 (centres undefined),175,-4,5,-1
N/C(=N\OC(=O)C(c1ccccc1)c1ccccc1)c1cccnc1,232,4,280,72*
COc1ccc(-c2nnc(S/C(=C/c3ccc(Cl)cc3)C(=O)O)o2)cc1,262,-13,679*,0
Cc1cc(C)[n+](Cc2ccccc2)cc1C(N)=O,801,4,1,21*
